Results taken from ChEMBL document CHEMBL3352259, “Benzimidazole--ibuprofen/mesalamine conjugates: potential candidates for multifactorial diseases” (Eur J Med Chem, 2015).

Legend:
Mus musculus [1] = assay: Immunomodulatory activity in albino mouse assessed as change in carbon clearance index at 150 umol/kg, po for 5 days followed by carbon ink challenge; type: functional
Summary of the method: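 Albino mice (18-22 g), 6 per group, 150 µmol/kg p.o. daily for 5 days (control 0.5% SCMC, 0.3 mL). Carbon ink suspension (10 µL/g) given via tail vein 48 h later. Retro-orbital blood at 3 and 15 min, 25 µL into 2 mL 0.1% Na2CO3, OD read. K = (ln OD1 − ln OD2)/12. Mean ± SD.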

Mus musculus [2] = assay: Immunomodulatory activity in albino mouse assessed as change in humoral antibody titre at 150 umol/kg, po for 7 days followed by sheep RBC challenge measured on day 14; type: functional
Summary of the method: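 Albino mice, 6 per group, 150 µmol/kg p.o. for 7 days. On day 7, challenged i.p. with 0.1 mL sheep RBC suspension (about 1×10^8 cells per 0.1 mL, saline-washed). Retro-orbital blood taken on day 14, serum separated at 2500 rpm for 10 min, and antibody titre determined by microtitre haemagglutination. Mean ± SD.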

Rattus norvegicus [3] = assay: Antiinflammatory activity against carrageenan-induced ip dosed Wistar rat paw edema model assessed as inhibition of edema administered 30 mins prior to carrageenan challenge measured after 60 mins; type: functional
Summary of the method: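 Wistar rats (150-200 g, either sex), 150 µmol/kg i.p. 30 min before subplantar carrageenan; vehicle control 0.5% SCMC. Paw volume read at 0, 30, 60, 120, 180 min. % oedema inhibition = 100 − [(treated paw volume/control paw volume) × 100].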

Rattus norvegicus [4] = assay: Antioxidant activity in Wistar rat assessed as thiobarbituric acid reactive substance level measured per mg of protein at 150 umol/kg, po administered for 3 days measured on day 4 (reference value: 3.72 +/- 00.23 nmol); type: functional
Rattus norvegicus [5] = assay: Gastrointestinal toxicity in Wistar rat assessed as ulcer index at 150 umol/kg, po administered for 3 days measured on day 4 (reference value: 0.33 +/-0.20); type: organism-based; details: in vivo, 72 h
Rattus norvegicus [6] = assay: Antioxidant activity in Wistar rat assessed as GSH level measured per 100 mg of protein at 150 umol/kg, po administered for 3 days measured on day 4 (reference value: 184.10 +/- 4.19 umol); type: functional
Rattus norvegicus [7] = assay: Antioxidant activity in Wistar rat assessed as catalase level measured per mg of protein at 150 umol/kg, po administered for 3 days measured on day 4 (reference value: 22.14 +/- 1.19 umol); type: functional

SMILES	Activity (Mus musculus [1])	Activity (Mus musculus [2])	inhibition (INH) (Rattus norvegicus [3])	Activity (Rattus norvegicus [4])	UI (Rattus norvegicus [5])	Activity (Rattus norvegicus [6])	Activity (Rattus norvegicus [7])
Cc1ccc2nc(NC(=O)C(C)c3ccc(CC(C)C)cc3)[nH]c2c1 (stereo not drawn)	47.1%	23.1%	54.1%				
COc1ccc2nc(-c3cc(N)ccc3O)[nH]c2c1	70.5%	46.2%	55.7%				
Nc1ccc(O)c(C(=O)Nc2nc3ccccc3[nH]2)c1	-29.4%	-34.6%	50%				
CC(C)Cc1ccc(C(C)c2nc3ccc(C(=O)c4ccccc4)cc3[nH]2)cc1 (stereo not drawn)	>100%	61.5%	68.1%	11.28 nmol	0.7	131.5 µmol	14.12 µmol
CC(C)Cc1ccc(C(C)C(=O)O)cc1 (stereo not drawn) [IBUPROFEN]			53.8%				
CC(C)Cc1ccc(C(C)C(=O)Nc2nc3ccc([N+](=O)[O-])cc3[nH]2)cc1 (stereo not drawn)	23.5%	15.3%	34.3%				
CC(C)Cc1ccc(C(C)C(=O)Nc2nc3ccc(C(=O)c4ccccc4)cc3[nH]2)cc1 (stereo not drawn)	64.7%	42.3%	60.1%				
Nc1ccc(O)c(C(=O)Nc2nc3ccc(C(=O)c4ccccc4)cc3[nH]2)c1	-17.6%	-26.9%	52.1%				
Cc1ccc2nc(C(C)c3ccc(CC(C)C)cc3)[nH]c2c1 (stereo not drawn)	70.5%	38.4%	58%				
CC(C)Cc1ccc(C(C)c2nc3ccccc3[nH]2)cc1 (stereo not drawn)	>100%	57.6%	57.1%	5.9 nmol	0.92	158.6 µmol	18.26 µmol
c1ccc([C@H]2CN3CCSC3=N2)cc1 [LEVAMISOLE]	88.2%	65.3%					
Nc1ccc(O)c(C(=O)O)c1 [MESALAMINE]			50%				
Nc1ccc(O)c(-c2nc3ccccc3[nH]2)c1	>100%	61.5%	54.6%	5.47 nmol	0.58	178.18 µmol	18.78 µmol
COc1ccc2nc(C(C)c3ccc(CC(C)C)cc3)[nH]c2c1 (stereo not drawn)	52.9%	42.3%	64.7%				
CC(C)Cc1ccc(C(C)c2nc3ccc([N+](=O)[O-])cc3[nH]2)cc1 (stereo not drawn)	29.4%	19.2%	38%				
COc1ccc2nc(NC(=O)C(C)c3ccc(CC(C)C)cc3)[nH]c2c1 (stereo not drawn)	52.9%	26.9%	55.3%				
COc1ccc2nc(NC(=O)c3cc(N)ccc3O)[nH]c2c1	-29.4%	-34.6%	50%				
Cc1ccc2nc(-c3cc(N)ccc3O)[nH]c2c1	58.8%	42.3%	52.4%				
Nc1ccc(O)c(C(=O)Nc2nc3ccc([N+](=O)[O-])cc3[nH]2)c1	-41.1%	-50%	36.9%	11.98 nmol	0.4	127.32 µmol	11.87 µmol
COc1ccc2c(c1)c(CC(=O)O)c(C)n2C(=O)c1ccc(Cl)cc1 [INDOMETHACIN]				30.41 nmol	3.17	85.2 µmol	7.79 µmol
Nc1ccc(O)c(-c2nc3ccc([N+](=O)[O-])cc3[nH]2)c1	41.2%	23%	42.9%				
CC(C)Cc1ccc(C(C)C(=O)Nc2nc3ccccc3[nH]2)cc1 (stereo not drawn)	76.4%	38.4%	53.8%				
Cc1ccc2nc(NC(=O)c3cc(N)ccc3O)[nH]c2c1	-35.2%	-38.4%	48.8%				
Nc1ccc(O)c(-c2nc3ccc(C(=O)c4ccccc4)cc3[nH]2)c1	>100%	69.2%	62.6%	8.95 nmol	1.1	153.38 µmol	16.94 µmol
